Results taken from ChEMBL document CHEMBL3098105, “7,7'-Diazaindirubin--a small molecule inhibitor of casein kinase 2 in vitro and in cells” (Bioorg Med Chem, 2014).
The source made the active and inactive calls. The calls are words filed in the database; no cut-off is given here.

Key:
[1] = molecular target: Serine/threonine-protein kinase WNK2 (Homo sapiens) (UniProt Q9Y3S1); test: Inhibition of human WNK2 assessed as residual activity at 1 uM relative to control
[2] = tested on: NCI-H226; test: Antiproliferative activity against human NCI-H226 cells after 3 days by sulforhodamine B assay; type: functional; details: NCI-H226, 72 h
Summary of the method: (§1)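 Tested in the NCI 60 cell line panel. GI50 is the concentration giving 50% inhibition of cell growth, and values are the mean of two series of tests.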

[3] = molecular target: Serine/threonine-protein kinase Nek2 (Homo sapiens) (UniProt P51955); test: Inhibition of human NEK2 assessed as residual activity at 1 uM relative to control
[4] = tested on: HT-29; test: Antiproliferative activity against human HT-29 cells after 3 days by SRB assay; type: functional, cell-based; details: HT-29, 72 h
Summary of the method: (§2)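 Cells grown at 37 °C, 5% CO2, with 10% heat-inactivated FBS: LXFL529L in RPMI 1640, MCF7 and HT29 in DMEM. Seeded, allowed 24 h growth, then exposed to the drug at various concentrations for 3 days in serum medium. Fixed with TCA for 1 h at 4 °C, stained with 0.4% SRB, eluted in 10 mM Tris pH 10.5, read at 570 nm as % T/C. IC50 taken from dose–response curves of at least three independent experiments.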

[5] = molecular target: T1, Casein kinase II (Homo sapiens) (UniProt P67870+P68400+P19784); test: Inhibition of human CK2 assessed as residual activity at 1 uM relative to control; type: protein-complex assay
[6] = molecular target: T2, Aurora kinase A (Homo sapiens) (UniProt O14965); test: Inhibition of human Aurora-A assessed as residual activity at 1 uM relative to control
T2 sequence (whole entry): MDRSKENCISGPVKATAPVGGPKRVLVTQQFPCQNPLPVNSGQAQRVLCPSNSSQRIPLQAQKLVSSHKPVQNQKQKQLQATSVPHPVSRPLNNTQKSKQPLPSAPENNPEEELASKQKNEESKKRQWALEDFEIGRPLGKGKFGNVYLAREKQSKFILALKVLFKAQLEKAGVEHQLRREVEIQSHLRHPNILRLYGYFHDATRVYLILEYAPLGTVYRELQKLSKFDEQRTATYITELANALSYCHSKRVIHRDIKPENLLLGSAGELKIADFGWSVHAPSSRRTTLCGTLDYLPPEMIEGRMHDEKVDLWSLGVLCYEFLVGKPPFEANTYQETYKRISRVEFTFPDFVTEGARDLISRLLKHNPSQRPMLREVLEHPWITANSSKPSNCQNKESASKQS

[7] = molecular target: Aurora kinase B (Homo sapiens) (UniProt Q96GD4); test: Inhibition of Aurora-B (unknown origin) assessed as residual activity at 1 uM relative to control
[8] = molecular target: Casein kinase I isoform gamma-2 (Homo sapiens) (UniProt P78368); test: Inhibition of human CK1gamma2 assessed as residual activity at 1 uM relative to control
[9] = molecular target: Protein kinase C beta type (Homo sapiens) (UniProt P05771); test: Inhibition of human PKCbeta1 assessed as residual activity at 1 uM relative to control
[10] = tested on: SW-620; test: Antiproliferative activity against human SW620 cells after 3 days by sulforhodamine B assay; type: functional; details: SW-620, 72 h
[11] = molecular target: Cyclin-dependent kinase 4/cyclin D1 (Homo sapiens) (UniProt P11802+P24385); test: Inhibition of CDK4/CycD1 (unknown origin) assessed as residual activity at 10 uM relative to control; type: protein-complex assay
[12] = molecular target: Calcium/calmodulin-dependent protein kinase type 1D (Homo sapiens) (UniProt Q8IU85); test: Inhibition of human CaMK1delta assessed as residual activity at 1 uM relative to control
[13] = organism: Homo sapiens; test: Inhibition of S6K (unknown origin) assessed as residual activity at 10 uM relative to control
[14] = molecular target: Serine/threonine-protein kinase Sgk1 (Homo sapiens) (UniProt O00141); test: Inhibition of human SGK assessed as residual activity at 1 uM relative to control
[15] = molecular target: Angiopoietin-1 receptor (Homo sapiens) (UniProt Q02763); test: Inhibition of human Tie2 assessed as residual activity at 1 uM relative to control
[16] = tested on: DU-145; test: Antiproliferative activity against human DU145 cells after 3 days by sulforhodamine B assay; type: functional; details: DU-145, 72 h; summary of the method: as §1
[17] = molecular target: Vascular endothelial growth factor receptor 2 (Homo sapiens) (UniProt P35968); test: Inhibition of VEGF-R2 (unknown origin) assessed as residual activity at 10 uM relative to control
[18] = molecular target: Serine/threonine-protein kinase Chk2 (Homo sapiens) (UniProt O96017); test: Inhibition of CHK2 (unknown origin) assessed as residual activity at 1 uM relative to control
[19] = molecular target: MAP kinase-activated protein kinase 2 (Homo sapiens) (UniProt P49137); test: Inhibition of human MAPKAP-K2 assessed as residual activity at 1 uM relative to control
[20] = molecular target: Casein kinase I isoform gamma-3 (Homo sapiens) (UniProt Q9Y6M4); test: Inhibition of human CK1gamma3 assessed as residual activity at 1 uM relative to control
[21] = molecular target: T1, Casein kinase II (Homo sapiens); test: Inhibition of CK2-mediated Wnt signaling in human MCF7 cells assessed as reduction of beta-catenin level at 1 uM after 15 mins by Western blot analysis; type: cell-based
Summary of the method: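 MCF7 cells were grown at 37 °C and 5% CO2 in DMEM with 10% heat-inactivated FBS and penicillin/streptomycin. Cells were exposed to 1 µM for the indicated times, with DMSO as the untreated control. Extracts were made in urea lysis buffer, and 20–40 µg protein was run on 10% SDS–PAGE. Blots were probed with primary antibodies (1:1000, overnight, 4 °C) and read by ECL, with β-actin as loading control.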

[22] = molecular target: Dual specificity protein kinase CLK3 (Homo sapiens) (UniProt P49761); test: Inhibition of human CLK3 assessed as residual activity at 1 uM relative to control
[23] = molecular target: Serine/threonine-protein kinase Nek7 (Homo sapiens) (UniProt Q8TDX7); test: Inhibition of human NEK7 assessed as residual activity at 1 uM relative to control
[24] = molecular target: Mast/stem cell growth factor receptor Kit (Homo sapiens) (UniProt P10721); test: Inhibition of human cKit assessed as residual activity at 1 uM relative to control
[25] = molecular target: Dual specificity mitogen-activated protein kinase kinase 1 (Homo sapiens) (UniProt Q02750); test: Inhibition of human MEK1 assessed as residual activity at 1 uM relative to control
[26] = tested on: CCRF-CEM; test: Antiproliferative activity against human CCRF-CEM cells after 3 days by sulforhodamine B assay; type: functional; details: 72 h; summary of the method: as §1
[27] = molecular target: Proto-oncogene tyrosine-protein kinase Src (Homo sapiens) (UniProt P12931); test: Inhibition of SRC (unknown origin) assessed as residual activity at 10 uM relative to control
[28] = tested on: MCF7; test: Antiproliferative activity against human MCF7 cells after 3 days by SRB assay; type: functional, cell-based; details: MCF7, 72 h; summary of the method: as §2
[29] = molecular target: Receptor tyrosine-protein kinase erbB-2 (Homo sapiens) (UniProt P04626); test: Inhibition of ERBB2 (unknown origin) assessed as residual activity at 10 uM relative to control

Sequence of MAP kinase-activated protein kinase 2 (Homo sapiens) (P49137 whole entry, looked up, canonical isoform): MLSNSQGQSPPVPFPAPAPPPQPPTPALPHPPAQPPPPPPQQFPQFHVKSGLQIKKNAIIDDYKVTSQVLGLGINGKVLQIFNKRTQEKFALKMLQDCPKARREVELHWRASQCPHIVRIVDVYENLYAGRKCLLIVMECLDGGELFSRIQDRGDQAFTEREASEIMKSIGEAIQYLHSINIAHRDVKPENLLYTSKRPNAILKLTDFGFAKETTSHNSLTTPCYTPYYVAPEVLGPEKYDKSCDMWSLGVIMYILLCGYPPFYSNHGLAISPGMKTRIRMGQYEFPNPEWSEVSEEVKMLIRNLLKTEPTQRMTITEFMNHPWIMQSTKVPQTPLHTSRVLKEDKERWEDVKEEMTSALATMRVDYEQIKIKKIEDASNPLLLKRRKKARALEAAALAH
Sequence of Serine/threonine-protein kinase Nek2 (Homo sapiens) (P51955 whole entry): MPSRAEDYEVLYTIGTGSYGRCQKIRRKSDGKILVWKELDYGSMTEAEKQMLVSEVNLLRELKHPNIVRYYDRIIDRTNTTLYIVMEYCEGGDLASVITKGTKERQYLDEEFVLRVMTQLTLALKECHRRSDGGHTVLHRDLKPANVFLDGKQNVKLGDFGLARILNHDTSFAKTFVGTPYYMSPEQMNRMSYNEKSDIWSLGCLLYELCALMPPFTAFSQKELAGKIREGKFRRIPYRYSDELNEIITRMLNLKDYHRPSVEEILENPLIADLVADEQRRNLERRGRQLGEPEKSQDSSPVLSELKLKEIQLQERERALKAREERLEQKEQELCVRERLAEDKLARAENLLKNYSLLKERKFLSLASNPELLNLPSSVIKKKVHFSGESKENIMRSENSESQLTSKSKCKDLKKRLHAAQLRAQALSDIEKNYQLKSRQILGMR
Sequence of Serine/threonine-protein kinase WNK2 (Homo sapiens) (Q9Y3S1 whole entry): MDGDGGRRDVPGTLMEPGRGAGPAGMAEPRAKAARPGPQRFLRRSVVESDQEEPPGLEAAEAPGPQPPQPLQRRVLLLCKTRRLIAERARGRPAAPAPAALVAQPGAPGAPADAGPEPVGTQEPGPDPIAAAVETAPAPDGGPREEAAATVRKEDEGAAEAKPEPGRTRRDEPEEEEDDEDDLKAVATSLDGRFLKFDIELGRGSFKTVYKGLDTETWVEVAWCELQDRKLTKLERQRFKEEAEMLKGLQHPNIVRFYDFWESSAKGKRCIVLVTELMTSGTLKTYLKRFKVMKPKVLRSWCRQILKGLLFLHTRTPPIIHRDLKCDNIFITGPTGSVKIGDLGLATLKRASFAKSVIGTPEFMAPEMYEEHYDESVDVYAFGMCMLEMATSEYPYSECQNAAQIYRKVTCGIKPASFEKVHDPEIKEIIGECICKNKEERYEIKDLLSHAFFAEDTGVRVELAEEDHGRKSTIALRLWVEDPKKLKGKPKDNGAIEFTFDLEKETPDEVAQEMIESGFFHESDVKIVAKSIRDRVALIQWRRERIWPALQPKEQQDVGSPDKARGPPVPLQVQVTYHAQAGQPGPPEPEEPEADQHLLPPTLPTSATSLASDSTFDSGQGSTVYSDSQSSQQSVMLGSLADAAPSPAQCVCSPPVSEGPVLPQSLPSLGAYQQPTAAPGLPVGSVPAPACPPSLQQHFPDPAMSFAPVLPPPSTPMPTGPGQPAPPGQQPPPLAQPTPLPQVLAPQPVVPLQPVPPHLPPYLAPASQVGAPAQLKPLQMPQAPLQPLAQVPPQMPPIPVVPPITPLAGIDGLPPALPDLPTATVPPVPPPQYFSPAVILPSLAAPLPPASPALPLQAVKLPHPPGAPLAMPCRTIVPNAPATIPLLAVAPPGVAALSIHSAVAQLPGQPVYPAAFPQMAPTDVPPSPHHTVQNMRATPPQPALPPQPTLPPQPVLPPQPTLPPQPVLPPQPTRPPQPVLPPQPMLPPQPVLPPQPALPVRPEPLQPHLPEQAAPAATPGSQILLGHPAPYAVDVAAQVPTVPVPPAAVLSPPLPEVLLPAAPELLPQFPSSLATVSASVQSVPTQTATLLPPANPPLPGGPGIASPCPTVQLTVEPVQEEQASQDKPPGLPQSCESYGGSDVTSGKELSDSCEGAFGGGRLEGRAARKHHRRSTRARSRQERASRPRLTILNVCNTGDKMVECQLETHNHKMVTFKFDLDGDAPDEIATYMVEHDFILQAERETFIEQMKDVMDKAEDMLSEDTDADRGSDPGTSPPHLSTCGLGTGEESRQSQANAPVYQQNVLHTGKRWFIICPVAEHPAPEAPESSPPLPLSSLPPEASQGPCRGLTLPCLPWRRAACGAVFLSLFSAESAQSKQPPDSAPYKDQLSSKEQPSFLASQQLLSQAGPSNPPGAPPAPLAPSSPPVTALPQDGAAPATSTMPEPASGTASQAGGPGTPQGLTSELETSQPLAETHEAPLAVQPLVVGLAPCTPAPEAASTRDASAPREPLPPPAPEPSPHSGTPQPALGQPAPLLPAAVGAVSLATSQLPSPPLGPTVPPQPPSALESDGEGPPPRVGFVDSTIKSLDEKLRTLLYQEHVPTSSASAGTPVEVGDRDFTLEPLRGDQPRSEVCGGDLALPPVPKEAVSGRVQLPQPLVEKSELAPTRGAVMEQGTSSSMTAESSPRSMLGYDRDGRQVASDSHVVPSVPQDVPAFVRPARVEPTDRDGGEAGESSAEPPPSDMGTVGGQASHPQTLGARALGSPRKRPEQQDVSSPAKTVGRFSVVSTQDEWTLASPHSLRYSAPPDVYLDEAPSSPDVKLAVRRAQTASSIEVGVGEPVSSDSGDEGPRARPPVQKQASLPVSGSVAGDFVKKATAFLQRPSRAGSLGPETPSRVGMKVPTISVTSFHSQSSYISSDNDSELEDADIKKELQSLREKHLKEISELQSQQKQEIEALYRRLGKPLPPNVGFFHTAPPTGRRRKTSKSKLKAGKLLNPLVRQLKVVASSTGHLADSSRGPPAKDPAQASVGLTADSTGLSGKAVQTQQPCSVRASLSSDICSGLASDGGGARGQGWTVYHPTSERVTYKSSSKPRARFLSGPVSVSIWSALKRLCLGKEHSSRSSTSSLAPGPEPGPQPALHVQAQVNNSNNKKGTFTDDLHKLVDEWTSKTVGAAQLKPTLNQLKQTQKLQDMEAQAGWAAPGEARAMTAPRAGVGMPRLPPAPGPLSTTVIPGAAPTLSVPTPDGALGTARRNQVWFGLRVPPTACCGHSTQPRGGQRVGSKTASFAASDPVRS
Sequence of Angiopoietin-1 receptor (Homo sapiens) (Q02763 whole entry): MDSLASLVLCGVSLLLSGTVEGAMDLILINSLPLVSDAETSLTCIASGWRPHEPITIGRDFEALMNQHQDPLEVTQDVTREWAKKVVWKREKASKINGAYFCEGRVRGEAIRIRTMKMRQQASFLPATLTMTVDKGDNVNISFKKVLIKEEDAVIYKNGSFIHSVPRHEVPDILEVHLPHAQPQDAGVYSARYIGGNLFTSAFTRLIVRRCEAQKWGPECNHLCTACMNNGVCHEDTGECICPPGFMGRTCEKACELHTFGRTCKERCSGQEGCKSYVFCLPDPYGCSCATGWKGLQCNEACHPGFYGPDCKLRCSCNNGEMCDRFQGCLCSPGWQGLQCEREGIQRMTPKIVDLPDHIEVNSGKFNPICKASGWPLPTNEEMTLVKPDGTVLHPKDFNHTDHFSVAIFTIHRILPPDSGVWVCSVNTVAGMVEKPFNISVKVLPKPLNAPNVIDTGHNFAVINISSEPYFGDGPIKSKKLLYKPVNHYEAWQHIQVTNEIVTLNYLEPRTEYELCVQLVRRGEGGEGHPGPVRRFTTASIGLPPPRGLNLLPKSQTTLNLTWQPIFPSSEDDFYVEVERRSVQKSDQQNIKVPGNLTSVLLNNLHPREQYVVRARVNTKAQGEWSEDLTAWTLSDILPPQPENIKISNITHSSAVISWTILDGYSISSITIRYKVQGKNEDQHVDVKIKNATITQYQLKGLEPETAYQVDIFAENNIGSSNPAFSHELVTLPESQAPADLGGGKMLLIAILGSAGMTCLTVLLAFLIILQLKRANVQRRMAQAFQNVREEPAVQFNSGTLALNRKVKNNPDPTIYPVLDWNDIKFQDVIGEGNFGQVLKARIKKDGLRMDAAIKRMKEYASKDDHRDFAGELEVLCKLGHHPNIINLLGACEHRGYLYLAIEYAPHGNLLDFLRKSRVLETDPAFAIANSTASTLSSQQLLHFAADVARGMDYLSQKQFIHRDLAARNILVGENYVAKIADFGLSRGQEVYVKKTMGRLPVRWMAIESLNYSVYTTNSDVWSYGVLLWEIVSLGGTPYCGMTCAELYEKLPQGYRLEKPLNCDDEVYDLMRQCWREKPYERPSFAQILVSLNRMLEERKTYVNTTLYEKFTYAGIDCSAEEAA
Sequence of Dual specificity protein kinase CLK3 (Homo sapiens) (P49761 whole entry, looked up): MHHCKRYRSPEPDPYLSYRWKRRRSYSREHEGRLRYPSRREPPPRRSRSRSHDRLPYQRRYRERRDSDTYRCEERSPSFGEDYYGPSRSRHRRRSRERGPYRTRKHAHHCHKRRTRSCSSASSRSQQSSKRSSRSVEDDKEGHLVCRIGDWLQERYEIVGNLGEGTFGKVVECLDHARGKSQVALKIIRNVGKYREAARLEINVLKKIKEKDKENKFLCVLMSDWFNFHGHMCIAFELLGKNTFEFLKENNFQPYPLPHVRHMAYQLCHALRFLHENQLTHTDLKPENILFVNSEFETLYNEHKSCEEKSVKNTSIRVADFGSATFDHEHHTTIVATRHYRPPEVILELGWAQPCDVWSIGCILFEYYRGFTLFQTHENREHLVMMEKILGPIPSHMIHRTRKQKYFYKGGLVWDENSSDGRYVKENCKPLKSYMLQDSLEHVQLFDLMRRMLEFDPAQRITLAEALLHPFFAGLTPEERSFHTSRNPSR
Sequence of Aurora kinase B (Homo sapiens) (Q96GD4 whole entry, canonical isoform): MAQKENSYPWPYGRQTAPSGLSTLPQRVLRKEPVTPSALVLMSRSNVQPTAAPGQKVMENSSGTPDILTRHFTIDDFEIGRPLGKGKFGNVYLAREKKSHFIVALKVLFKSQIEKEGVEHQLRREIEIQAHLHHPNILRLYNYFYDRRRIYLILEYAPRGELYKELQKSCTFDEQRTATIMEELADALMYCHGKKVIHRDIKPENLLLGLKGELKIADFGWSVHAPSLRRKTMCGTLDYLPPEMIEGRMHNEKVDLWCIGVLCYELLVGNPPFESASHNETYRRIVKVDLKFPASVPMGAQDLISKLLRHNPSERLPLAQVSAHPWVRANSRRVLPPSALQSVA

O=C1Nc2ncccc2/C1=C1/Nc2ncccc2C1=O
Activity [1]: 102%
GI50 [2]: 1420 nM
Activity [3]: 101%
IC50 [4]: 2000 nM
Activity [5]: 49%
Activity [6]: 60%
Activity [7]: 108%
Activity [8]: 114%
Activity [9]: 105%
GI50 [10]: 1410 nM
Activity [11]: 88%
Activity [12]: 70%
Activity [13]: 99%
Activity [14]: 88%
Activity [15]: 117%
GI50 [16]: 474 nM
Activity [17]: 102%
Activity [18]: 89%
Activity [19]: 67%
Activity [20]: 37%
inhibition [21]: Active
Activity [22]: 86%
Activity [23]: 57%
Activity [24]: 83%
Activity [25]: 96%
GI50 [26]: 2740 nM
Activity [27]: 107%
IC50 [28]: 500 nM
Activity [29]: 102%
